These results are taken from PMC6853148 (Clinical and Translational Science, 2019).

Like-named read-outs stand apart in the source and are kept apart here.

One data set concerns B‐lymphocytes. The data set is classed as in vivo, healthy female subjects. The note with it: for time for B‐lymphocytes to recover to 90% of baseline levels: average. In short, it runs like this: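 B-lymphocytes counted at baseline and after dosing. Individual post hoc PK estimates were fixed, then a Friberg-type semimechanistic model was fitted with a linear drug effect. It has a proliferation compartment, sequential transit compartments, a circulating pool, and feedback (baseline/current count, exponent γ). Baseline was the median predose count, with IIV. Log-transformed counts were fitted with additive residual error and checked by goodness-of-fit plots. Simulations covered single doses.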

For data set [1], the system named is breast cancer resistance protein. The conditions noted are these: cited from earlier work.
The conditions of data set [2]: 4‐week dog studies, male; no reference given; cited from earlier work.
For data set [3] the following is noted: cited from earlier work.
Another data set concerns P‐glycoprotein. The conditions noted are these: cited from earlier work.
The test system of a further data set is CYP3A. The note with it: cited from earlier work.
Data set [4] in a line: Population PK model of venetoclax in healthy subjects. In kind it is in vivo, healthy female subjects. Summed up:
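Pooled data from 203 healthy women (21–65 y, BMI 18.6–30.1 kg/m2) given oral doses of 10–400 mg, 1–4 times with ≥7-day washout, after a 10-h fast or within 30 min of a low/moderate/high-fat breakfast. Serial plasma sampling up to 96 h; assayed by liquid–liquid extraction LC-MS/MS. Two-compartment nonlinear mixed-effects model with lagged first-order absorption, exponential IIV on CL/F, Vc/F and F, and combined residual error. Covariates kept by backward elimination (P < 0.01); low-fat meal as reference.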

Another data set has as its system B cells. The note with it: patients with rheumatoid arthritis; cited from earlier work.
The mark [5] stands for this setting: model simulation, 200 mg single dose.
Where [6] appears, read: covariate effect on bio-availability relative to low-fat meal.

Regarding `CC1(C)CCC(CN2CCN(c3ccc(C(=O)NS(=O)(=O)c4ccc(NCC5CCOCC5)c([N+](=O)[O-])c4)c(Oc4cnc5[nH]ccc5c4)c3)CC2)=C(c2ccc(Cl)cc2)C1` [venetoclax, Venetoclax], the “B‐cell count recovered to 90% of baseline” value with B‐lymphocytes (even at the 400 mg dose) is given as at most 2 months. In addition, the “Slope of drug effect” value in the data set with B‐lymphocytes (linear drug effect on B-lymphocytes, PD model parameter estimate) is on record as 20.9. In the data set on B‐lymphocytes (setting [5]), the “decrease in B‐lymphocytes” value is 24% (15–35%) and the “time for B‐lymphocytes to recover to 90% of baseline levels” value is given as 48 (21–64) days. The “time for B‐lymphocytes to recover to 90% of baseline levels” value with B‐lymphocytes (model simulation, 400 mg single dose) was 59 (30–66) days. In addition, the “recovery of B‐lymphocytes to 90% of baseline levels” value in the data set with B‐lymphocytes (model simulation, three 200 mg doses every week or every other week) was at most 2 months. Moreover, the “time for B‐cell count to rise back to baseline” value in the data set on B‐lymphocytes (simulations/observed data) was 2–3 months. For the same molecule, the “breast cancer resistance protein transporter substrate” value in data set [1] was “substrate”. In data set [2], the toxicology finding entry is on record as “testicular toxicity (germ cell loss)”. Besides, the “increase of venetoclax exposures by food” value in data set [3] (compared with fasting conditions) is listed as “threefold to fivefold”. For the same molecule, the “mean terminal elimination half‐life” value in data set [3] (healthy subjects) is 17 h. Besides, the “mean terminal elimination half‐life” value in data set [3] (subjects with severe hepatic impairment) is 35 h. The “P‐glycoprotein transporter substrate” value in the data set on P‐glycoprotein is “substrate”. In the data set with CYP3A, the metabolizing enzyme entry is “mainly metabolized by CYP3A”. For the same molecule, in data set [4] (setting [6]), the “Fasting on F1” value was 0.29 and the “Moderate/high‐fat on F1” value turned out to be 1.47. Besides, in data set [4] (covariate effect on bio-availability, Chinese ethnicity), the “Chinese on F1” value worked out at 1.53. Moreover, the “Azithromycin on F1” value in data set [4] (covariate effect on bio-availability, coadministration of azithromycin) was found to be 0.65. Also, the “Rifampin on F1” value in data set [4] (covariate effect on bio-availability, coadministration of rifampin) was found to be 4.91. Moreover, in data set [4] (covariate effect on bio-availability, low-fat meal is the reference category), the “Low fat on F1” value was determined as 1. Further, the Vd in data set [4] (female, human, plasma, oral) was determined as 99 L. In data set [4] (in vivo), the “higher bioavailability with coadministration of rifampin” value came to 391%, the “higher clearance with coadministration of rifampin” value was determined as 167% and the “lower bio‐availability with coadministration of azithromycin” value worked out at 35%. In addition, in data set [4] (parameter Fixed, not estimated), the “Dose nonlinearity on F1” value is −0.178. In addition, in data set [4] (population PK estimate), the “ALAG, absorption lag time” value is 0.04 days and the “KA, absorption rate” value was 3.83 day⁻¹. Further, the “CL/F, apparent clearance” value in data set [4] (population PK estimate, oral, healthy subjects) is reported as 449 L/day. In data set [4] (relative to a low‐fat meal), the “higher bio‐availability with a moderate/high‐fat meal” value was 47% and the “lower bio‐availability under fasting conditions” value was found to be 71%.

Take rituximab: in the data set with B cells, the “time of reduction in B cells from circulation postinfusion” value is recorded as 1–28 weeks.
